Assay results from ChEMBL document CHEMBL1909519, “L-Proline anchored multicomponent synthesis of novel pyrido[2,3-a]carbazoles; investigation of in vitro antimicrobial, antioxidant, cytotoxicity and structure activity relationship studies” (Eur J Med Chem, 2011).
Converted amounts (≈) assume the structure as drawn.

How the values were obtained:
Staphylococcus aureus [1] = assay: Antibacterial activity against Staphylococcus aureus at 25 ug/ml after 24 hrs by agar disk diffusion assay; format: functional; conditions: read-out: DIZ
Summary of the method: (§1)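 Agar well diffusion on nutrient agar against Gram-positive clinical isolates (PSG Hospital, Coimbatore). Compounds in DMSO tested at 0 (control), 25, 50, 75, 100; DMSO as solvent and negative control; ciprofloxacin ([…]) as positive control. Plates incubated 37 ± 2 °C, 24 h; zone of inhibition diameter read in mm.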

Enterococcus faecalis [2] = assay: Antibacterial activity against Enterococcus faecalis at 25 ug/ml after 24 hrs by agar disk diffusion assay; format: functional; conditions: read-out: DIZ; summary of the method: as §1
Escherichia coli [3] = assay: Antibacterial activity against Escherichia coli at 25 ug/ml after 24 hrs by agar disk diffusion assay; format: functional; conditions: read-out: DIZ
Summary of the method: (§2)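 Gram-negative clinical isolates (PSG Hospital, Coimbatore) tested by agar well diffusion on nutrient agar. Compounds dissolved in DMSO at 0 (control), 25, 50, 75, 100; DMSO was the negative control and ciprofloxacin ([…]) the positive control. Incubation 37 ± 2 °C for 24 h, then inhibition zone diameter measured in mm.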

Klebsiella pneumoniae [4] = assay: Antibacterial activity against Klebsiella pneumoniae at 25 ug/ml after 24 hrs by agar disk diffusion assay; format: functional; conditions: read-out: DIZ; summary of the method: as §2
Aspergillus niger [5] = assay: Antifungal activity against Aspergillus niger at 25 ug/ml after 48 hrs by agar disk diffusion assay; format: functional; conditions: read-out: DIZ
Summary of the method: (§3)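 Fungal isolates (PSG Hospital, Coimbatore) grown on Sabouraud dextrose agar; agar well diffusion with compounds in DMSO at 0 (control), 25, 50, 75, 100. DMSO negative control, fluconazole ([…]) positive control. Plates held 28 ± 2 °C for 48 h; zone of inhibition diameter recorded in mm.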

Candida albicans [6] = assay: Antifungal activity against Candida albicans at 25 ug/ml after 48 hrs by agar disk diffusion assay; format: functional; conditions: read-out: DIZ; summary of the method: as §3
Staphylococcus aureus [7] = assay: Antibacterial activity against Staphylococcus aureus after 24 hrs by agar disk diffusion assay; format: functional; summary of the method: as §1
Enterococcus faecalis [8] = assay: Antibacterial activity against Enterococcus faecalis after 24 hrs by agar disk diffusion assay; format: functional; summary of the method: as §1
Escherichia coli [9] = assay: Antibacterial activity against Escherichia coli after 24 hrs by agar disk diffusion assay; format: functional; summary of the method: as §2
Klebsiella pneumoniae [10] = assay: Antibacterial activity against Klebsiella pneumoniae after 24 hrs by agar disk diffusion assay; format: functional; summary of the method: as §2
Aspergillus niger [11] = assay: Antifungal activity against Aspergillus niger after 48 hrs by agar disk diffusion assay; format: functional; summary of the method: as §3
Candida albicans [12] = assay: Antifungal activity against Candida albicans after 48 hrs by agar disk diffusion assay; format: functional; summary of the method: as §3
A549 [13] = assay: Cytotoxicity against human A549 cells after 48 hrs by SRB assay; format: functional, cell-based; conditions: A549, 48 h
Summary of the method: (§4)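 Cells in RPMI-1640 with 10% heat-inactivated FBS, 1 mM NaHCO3, 2 mM L-glutamine, 37 °C, 5% CO2; seeded (B16F10 5 × 10⁴ cells/mL, others 1 × 10⁵ cells/mL), 24 h, then compounds in DMSO at 1.56–50 for 48 h, triplicate wells. TCA fixation, SRB staining 30 min, tris extraction, OD 520 nm; IC50 by linear regression, mean ± SD of three independent experiments; cisplatin positive control.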

B16-F10 [14] = assay: Cytotoxicity against mouse B16F10 cells after 48 hrs by SRB assay; format: functional, cell-based; conditions: B16-F10, 48 h; summary of the method: as §4
HCT-15 [15] = assay: Cytotoxicity against human HCT15 cells after 48 hrs by SRB assay; format: functional, cell-based; conditions: HCT-15, 48 h; summary of the method: as §4
[16] = Cytotoxicity against human SK-MEL-12 cells after 48 hrs by SRB assay; format: functional, cell-based; summary of the method: as §4
[17] = tested on: Radical scavenging activity; assay: Antioxidant activity assessed as DPPH radical scavenging activity after 30 mins by micro plate reader; format: functional
Summary of the method: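 DPPH assay: various compound concentrations brought to volume with ethanol, mixed with 0.1 mM ethanolic DPPH alongside vitamin C standard; shaken 30 min at 24 °C, absorbance read at 517 nm; concentration giving 50% decrease determined.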

SK-OV-3 [18] = assay: Cytotoxicity against human SKOV3 cells up to 50 ug/ml after 48 hrs by SRB assay; format: functional, cell-based; summary of the method: as §4
A549 [19] = assay: Cytotoxicity against human A549 cells up to 50 ug/ml after 48 hrs by SRB assay; format: functional, cell-based; summary of the method: as §4
B16-F10 [20] = assay: Cytotoxicity against mouse B16F10 cells up to 50 ug/ml after 48 hrs by SRB assay; format: functional, cell-based; summary of the method: as §4
HCT-15 [21] = assay: Cytotoxicity against human HCT15 cells up to 50 ug/ml after 48 hrs by SRB assay; format: functional, cell-based; summary of the method: as §4
[22] = Cytotoxicity against human SK-MEL-12 cells up to 50 ug/ml after 48 hrs by SRB assay; format: functional, cell-based; summary of the method: as §4
SK-OV-3 [23] = assay: Cytotoxicity against human SKOV3 cells after 48 hrs by SRB assay; format: functional, cell-based; conditions: SK-OV-3, 48 h; summary of the method: as §4
A549 [24] = assay: Ratio of cisplatin IC50 to compound IC50 for human A549 cells; format: functional
HCT-15 [25] = assay: Ratio of cisplatin IC50 to compound IC50 for human HCT15 cells; format: functional
Homo sapiens = species: Homo sapiens; assay: Ratio of cisplatin IC50 to compound IC50 for human SK-MEL-12; format: functional
Staphylococcus aureus [26] = assay: Antibacterial activity against Staphylococcus aureus at 50 ug/ml after 24 hrs by agar disk diffusion assay; format: functional; conditions: read-out: DIZ; summary of the method: as §1
Enterococcus faecalis [27] = assay: Antibacterial activity against Enterococcus faecalis at 50 ug/ml after 24 hrs by agar disk diffusion assay; format: functional; conditions: read-out: DIZ; summary of the method: as §1
Escherichia coli [28] = assay: Antibacterial activity against Escherichia coli at 50 ug/ml after 24 hrs by agar disk diffusion assay; format: functional; conditions: read-out: DIZ; summary of the method: as §2
Klebsiella pneumoniae [29] = assay: Antibacterial activity against Klebsiella pneumoniae at 50 ug/ml after 24 hrs by agar disk diffusion assay; format: functional; conditions: read-out: DIZ; summary of the method: as §2
Aspergillus niger [30] = assay: Antifungal activity against Aspergillus niger at 50 ug/ml after 48 hrs by agar disk diffusion assay; format: functional; conditions: read-out: DIZ; summary of the method: as §3
Candida albicans [31] = assay: Antifungal activity against Candida albicans at 50 ug/ml after 48 hrs by agar disk diffusion assay; format: functional; conditions: read-out: DIZ; summary of the method: as §3

Compound | zone of inhibition at 25 µg/mL (Staphylococcus aureus [1]) | zone of inhibition at 25 µg/mL (Enterococcus faecalis [2]) | zone of inhibition at 25 µg/mL (Escherichia coli [3]) | zone of inhibition at 25 µg/mL (Klebsiella pneumoniae [4]) | zone of inhibition at 25 µg/mL (Aspergillus niger [5]) | zone of inhibition at 25 µg/mL (Candida albicans [6]) | MIC (Staphylococcus aureus [7]) | MIC (Enterococcus faecalis [8]) | MIC (Escherichia coli [9]) | MIC (Klebsiella pneumoniae [10]) | MIC (Aspergillus niger [11]) | MIC (Candida albicans [12]) | IC50 (A549 [13]) | IC50 (B16-F10 [14]) | IC50 (HCT-15 [15]) | IC50 [16] | IC50 [17] | IC50 (SK-OV-3 [18]) | IC50 (A549 [19]) | IC50 (HCT-15 [21]) | other results
CCOC(=O)c1c(N)nc2c(c1-c1cccs1)CCc1c-2[nH]c2ccc(C)cc12 | 27 mm | 28 mm | 26 mm | 29 mm | 17 mm | 18 mm | 25 µg/mL (≈ 62 µM) | 25 µg/mL (≈ 62 µM) | 25 µg/mL (≈ 62 µM) | 25 µg/mL (≈ 62 µM) | 75 µg/mL (≈ 186 µM) | 75 µg/mL (≈ 186 µM) | 23.4 µg/mL (≈ 58 µM) | 19.4 µg/mL (≈ 48 µM) | 22.5 µg/mL (≈ 55.8 µM) | 48.2 µg/mL (≈ 119 µM) | 244.85 µg/mL (≈ 607 µM) | Not Active | – | – | –
CCOC(=O)c1c(N)nc2c(c1-c1ccc(Br)cc1)CCc1c-2[nH]c2ccc(C)cc12 | 23 mm | 22 mm | 21 mm | 25 mm | 5 mm | 7 mm | 25 µg/mL (≈ 52.5 µM) | 25 µg/mL (≈ 52.5 µM) | 25 µg/mL (≈ 52.5 µM) | 25 µg/mL (≈ 52.5 µM) | > 100 µg/mL | > 100 µg/mL | – | – | – | – | 214.77 µg/mL (≈ 451 µM) | Not Active | Not Active | Not Active | IC50 (B16-F10 [20]): Not Active; IC50 [22]: Not Active
Cc1ccc2[nH]c3c(c2c1)CCc1c-3nc(N)c(C#N)c1-c1cc2ccccc2nc1Cl | 25 mm | 24 mm | 23 mm | 25 mm | 6 mm | 10 mm | 25 µg/mL (≈ 57.4 µM) | 25 µg/mL (≈ 57.4 µM) | 25 µg/mL (≈ 57.4 µM) | 25 µg/mL (≈ 57.4 µM) | > 100 µg/mL | > 100 µg/mL | 3.72 µg/mL (≈ 8.53 µM) | 5.89 µg/mL (≈ 13.5 µM) | 4.43 µg/mL (≈ 10.2 µM) | 4.48 µg/mL (≈ 10.3 µM) | 163.07 µg/mL (≈ 374 µM) | – | – | – | IC50 (SK-OV-3 [23]): 21.9 µg/mL (≈ 50.3 µM); Ratio IC50 (A549 [24]): 1.51; Ratio IC50 (HCT-15 [25]): 1.79; Ratio IC50 (Homo sapiens): 2.32
O=C1O[C@H]([C@@H](O)CO)C(O)=C1O [ASCORBIC ACID] | – | – | – | – | – | – | – | – | – | – | – | – | – | – | – | – | 45.94 µg/mL (≈ 261 µM) | – | – | – | –
CCOC(=O)c1c(N)nc2c(c1-c1cc3ccccc3nc1Cl)CCc1c-2[nH]c2ccc(C)cc12 | 25 mm | 24 mm | 23 mm | 26 mm | 7 mm | 11 mm | 25 µg/mL (≈ 51.8 µM) | 25 µg/mL (≈ 51.8 µM) | 25 µg/mL (≈ 51.8 µM) | 25 µg/mL (≈ 51.8 µM) | > 100 µg/mL | > 100 µg/mL | 17.6 µg/mL (≈ 36.5 µM) | 20.5 µg/mL (≈ 42.4 µM) | – | 27.7 µg/mL (≈ 57.3 µM) | 330.25 µg/mL (≈ 684 µM) | – | – | Not Active | IC50 (SK-OV-3 [23]): 18.6 µg/mL (≈ 38.5 µM)
CCOC(=O)c1c(N)nc2c(c1-c1ccc(N(C)C)cc1)CCc1c-2[nH]c2ccc(C)cc12 | – | – | – | – | – | – | 50 µg/mL (≈ 113 µM) | 50 µg/mL (≈ 113 µM) | 50 µg/mL (≈ 113 µM) | 50 µg/mL (≈ 113 µM) | > 100 µg/mL | > 100 µg/mL | – | – | – | – | – | Not Active | Not Active | Not Active | zone of inhibition at 50 µg/mL (Staphylococcus aureus [26]): 21 mm; zone of inhibition at 50 µg/mL (Enterococcus faecalis [27]): 18 mm; zone of inhibition at 50 µg/mL (Escherichia coli [28]): 19 mm; zone of inhibition at 50 µg/mL (Klebsiella pneumoniae [29]): 22 mm; zone of inhibition at 50 µg/mL (Aspergillus niger [30]): 7 mm; zone of inhibition at 50 µg/mL (Candida albicans [31]): 5 mm; IC50 (B16-F10 [20]): Not Active; IC50 [22]: Not Active
